# Assay results collected from several papers.
# Protocols differ between the studies behind these lines.
# Target: Receptor tyrosine-protein kinase erbB-2 (ERBB2, Homo sapiens, UniProt P04626)
Compound,test,conditions,quantity,result
NS(=O)(=O)c1cc(NC(=O)C2(c3ccccc3Cl)CC2)ccc1Oc1cccc(Cl)c1,"cell-free assay, competition with immobilised ligand",1 µM,remaining binding,49%
COc1cccc2c(NCc3ccccc3)nc(-n3c(N)nc4ccccc43)nc12,"target engagement in cells, inhibitor, chemoproteomics",20 mM,inhibition,32.6%
COc1cc(Nc2c(C#N)cnc3cc(OCCCN4CCN(C)CC4)c(OC)cc23)c(Cl)cc1Cl,cell-free assay,0.5 µM,remaining signal,32.9%
O=C(NS(=O)(=O)c1ccc(NCC2CCOCC2)c([N+](=O)[O-])c1)c1ccc(N2CCN(Cc3ccc(C(F)(F)F)cc3-c3ccc(Cl)cc3)CC2)cc1Oc1cnc2[nH]ccc2c1,"cell-free assay, competition with immobilised ligand",1 µM,remaining binding,100%
Cc1ccc(C(=O)Nc2ccc(CN3CCN(C)CC3)c(C(F)(F)F)c2)cc1C#Cc1cnc2cccnn12,"enzyme activity, inhibitor",23.5 nM,remaining activity,44%
Clc1ccc(Nc2nnc(Cc3ccncc3)c3ccccc23)cc1,cell-free assay,0.5 µM,remaining signal,101%
CS(=O)(=O)Nc1cccc(-c2csc(NC(=O)CSc3nc4nccnc4c(=O)n3CCc3ccccc3)n2)c1,"enzyme activity, inhibitor",10 µM,inhibition,-12%
CC/C(=N\NC(=O)NCc1cccc(O)c1)c1ccc(O)c(C)c1O,"enzyme activity, inhibitor",0.1 µM,inhibition,0.8%
O=C(NCc1ncc(C(F)(F)F)cc1Cl)c1ccc2c(c1)C1(CCS(=O)(=O)CC1)[C@H](C1CC1)N2S(=O)(=O)c1ccc(F)cc1,"cell-free assay, competition with immobilised ligand",1 µM,remaining binding,100%
CC(C)(C)c1nc2c(s1)c1nc(N)ncc1c1ccc(NS(=O)(=O)c3c(F)cccc3F)c(F)c12,"enzyme activity, inhibitor, radiometric",1 µM,remaining activity,109%
CCCS(=O)(=O)Nc1ccc(F)c(C(=O)c2c[nH]c3ncc(-c4ccc(Cl)cc4)cc23)c1F,"enzyme activity, inhibitor",1 µM,inhibition,< 10%
Cc1ccc(NC(=O)c2ccc(CN3CCN(C)CC3)cc2)cc1Nc1nc(-c2cccnc2)cs1,cell-free assay,0.5 µM,remaining signal,103%
CCCCNc1ncc2c(-c3ccc(F)cc3)nn(C[C@H]3CC[C@H](N)CC3)c2n1,"target engagement in cells, inhibitor, chemoproteomics",20 mM,inhibition,77.8%
CN1CC(Oc2cnc(C#N)cc2-c2ccn3nc(NC(=O)C4CC4)cc3c2)C1,"enzyme activity, inhibitor",1 µM,inhibition,-3%
COc1cc2ncnc(Nc3ccc(Oc4ccccc4)c(C)c3C)c2cc1OC,"enzyme activity, inhibitor",1 µM,inhibition,76%
COc1cc2c(N3CCN(C(=O)Nc4ccc(OC(C)C)cc4)CC3)ncnc2cc1OCCCN1CCCCC1,cell-free assay,0.5 µM,remaining signal,104%
C=CC(=O)Nc1cc(Nc2nccc(Nc3cc(Cl)c(F)cc3C(C)(C)O)n2)c(OC)cc1N1CC[C@@H](N(C)C)C1,"enzyme activity, inhibitor",1 µM,inhibition,73%
CCCOc1ccc([C@H]2[C@H](C(=O)O)[C@@H](c3ccc4c(c3)OCO4)CN2CC(=O)Nc2c(CC)cccc2CC)cc1,"cell-free assay, competition with immobilised ligand",1 µM,remaining binding,79%
Cc1sc(C(=O)NC2COC2)cc1-n1cc(NC(=O)Nc2c(F)cccc2Cl)cn1,"enzyme activity, inhibitor",10 µM,remaining activity,64.1%
COc1ccc(COc2ccc(Cc3cnc(N)nc3N)cc2OC)cc1,cell-free assay,0.5 µM,remaining signal,106%
Cc1noc([C@H]2C[C@@H](c3ccc(C(F)(F)F)cc3)CN(C(=O)N3CCS(=O)(=O)C3)C2)n1,"cell-free assay, competition with immobilised ligand",1 µM,remaining binding,100%
CC(C)(O)[C@H]1CC[C@H](Nc2ccc3ncc(-c4cccc(C(F)(F)F)c4)n3n2)CC1,"enzyme activity, inhibitor",1 µM,remaining activity,92%
COc1ccc2c(c1)O[C@@H](c1ccc(OC)c(OC)c1)C[C@H]2NC(=O)C1(c2ccc3c(c2)OC(F)(F)O3)CC1,"cell-free assay, competition with immobilised ligand",1 µM,remaining binding,75%
COc1cc2nccc(Oc3ccc(NC(=O)c4c5n(n(-c6ccc(F)cc6)c4=O)CCCC5)cc3)c2cc1OC,"enzyme activity, inhibitor",0.1 µM,inhibition,-1%
Cn1nc(C(F)(F)F)cc1-c1cnc(N2CCc3cc(S(=O)(=O)Nc4c(F)cc(Cl)cc4F)cc(N4CCCC4=O)c32)nc1,"cell-free assay, competition with immobilised ligand",1 µM,remaining binding,79%
O=C1Nc2ccc(Cl)cc2C1=Cc1cc(Cl)c(O)c(Cl)c1,cell-free assay,0.5 µM,remaining signal,107%
